Assay results: ChEMBL document CHEMBL1138825, “N-phenylphenylglycines as novel corticotropin releasing factor receptor antagonists” (J Med Chem, 2004)

Tests used:
[1] = target: T1, Corticotropin-releasing factor receptor 2 (Homo sapiens, UniProt Q13324); test: Binding affinity of compound towards human Corticotropin releasing factor receptor 2; inactive at 10 uM
T1 sequence (Q13324 whole entry): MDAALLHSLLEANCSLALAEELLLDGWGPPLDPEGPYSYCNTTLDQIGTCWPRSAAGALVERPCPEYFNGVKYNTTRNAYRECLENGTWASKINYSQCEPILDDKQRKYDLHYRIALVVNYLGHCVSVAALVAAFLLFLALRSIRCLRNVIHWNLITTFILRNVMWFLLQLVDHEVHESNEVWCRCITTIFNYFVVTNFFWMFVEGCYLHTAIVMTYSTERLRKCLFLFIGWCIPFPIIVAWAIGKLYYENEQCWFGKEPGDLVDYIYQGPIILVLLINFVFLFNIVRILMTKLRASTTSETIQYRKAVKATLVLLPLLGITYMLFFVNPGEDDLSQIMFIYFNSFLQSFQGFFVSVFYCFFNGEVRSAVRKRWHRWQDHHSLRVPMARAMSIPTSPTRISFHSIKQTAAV

[2] = target: T2, Corticotropin-releasing factor receptor 1 (Homo sapiens, UniProt P34998); test: Binding affinity of compound towards human Corticotropin releasing factor receptor 1
T2 sequence (P34998 whole entry): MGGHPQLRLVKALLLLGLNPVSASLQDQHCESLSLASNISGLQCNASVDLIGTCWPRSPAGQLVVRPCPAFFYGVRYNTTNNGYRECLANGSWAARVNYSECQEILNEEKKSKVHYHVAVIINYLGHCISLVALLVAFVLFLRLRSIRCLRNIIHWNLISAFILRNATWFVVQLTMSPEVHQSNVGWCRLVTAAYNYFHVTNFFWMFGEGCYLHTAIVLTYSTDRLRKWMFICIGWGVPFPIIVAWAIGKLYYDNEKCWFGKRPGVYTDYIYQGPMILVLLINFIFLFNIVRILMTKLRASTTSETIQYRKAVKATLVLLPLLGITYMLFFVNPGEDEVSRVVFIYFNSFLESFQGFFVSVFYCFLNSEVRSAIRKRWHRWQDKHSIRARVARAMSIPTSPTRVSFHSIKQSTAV

[3] = target: T2, Corticotropin-releasing factor receptor 1; test: Binding affinity towards human corticotropin releasing factor (h-CRF1) receptor
How it was run: (§1)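 Ki values were measured in duplicate. If the duplicate Ki values differed by more than 15%, further duplicate runs were done until this criterion was met, and the determinations were averaged. Mean Ki is reported where there was more than one determination. Internal control compounds were run on every plate.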

[4] = target: T3, 5-hydroxytryptamine receptor 1A (Homo sapiens, UniProt P08908); test: Binding affinity of compound towards serotonin 5-hydroxytryptamine 1A receptor; inactive at 10 uM
T3 sequence (P08908 whole entry): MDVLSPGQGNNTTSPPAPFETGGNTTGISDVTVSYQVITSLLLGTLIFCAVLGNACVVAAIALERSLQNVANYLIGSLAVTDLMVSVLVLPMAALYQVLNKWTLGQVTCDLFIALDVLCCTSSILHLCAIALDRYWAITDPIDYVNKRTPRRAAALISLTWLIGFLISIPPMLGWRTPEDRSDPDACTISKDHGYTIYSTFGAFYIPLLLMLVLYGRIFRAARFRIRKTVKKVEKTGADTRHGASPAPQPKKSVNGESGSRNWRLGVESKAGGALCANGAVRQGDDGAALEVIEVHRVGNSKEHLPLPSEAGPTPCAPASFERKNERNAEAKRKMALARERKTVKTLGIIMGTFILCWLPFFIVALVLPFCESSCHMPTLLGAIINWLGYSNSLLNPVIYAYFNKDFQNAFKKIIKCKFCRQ

[5] = target: 5-hydroxytryptamine receptor 1B (Homo sapiens, UniProt P28222); test: Binding affinity of compound towards serotonin 5-hydroxytryptamine 1B receptor; inactive at 10 uM
[6] = target: 5-hydroxytryptamine receptor 2A (Homo sapiens, UniProt P28223); test: Binding affinity of compound towards serotonin 5-hydroxytryptamine 2A receptor; inactive at 10 uM
[7] = target: 5-hydroxytryptamine receptor 1D (Homo sapiens, UniProt P28221); test: Binding affinity of compound towards serotonin 5-hydroxytryptamine 1D receptor; inactive at 10 uM
[8] = target: 5-hydroxytryptamine receptor 7 (Homo sapiens, UniProt P34969); test: Binding affinity of compound towards serotonin 5-hydroxytryptamine 7 receptor; inactive at 10 uM
[9] = target: 5-hydroxytryptamine receptor 6 (Homo sapiens, UniProt P50406); test: Binding affinity of compound towards serotonin 5-hydroxytryptamine 6 receptor; inactive at 10 uM
[10] = Compound was evaluated for total body clearance; assay type: ADME; details: read-out: Activity (converted)
[11] = Compound was evaluated for volume of distribution at steady state; assay type: ADME; details: read-out: Activity
[12] = Compound was evaluated for half-life period; assay type: ADME
How it was run: (§2)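 Cassette dosing in beagle dogs (n = 2 per route), with each compound given alongside seven others. Oral dose was 1 mg/kg, with sampling at 0, 0.5, 1, 2, 4, 6, 8 and 24 h. Plasma drug levels were measured by LC/MS/MS.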

[13] = Compound was evaluated for oral bioavailability; assay type: ADME, organism-based; details: in vivo, read-out: Bioavailabiility; how it was run: as §2
[14] = target: T2, Corticotropin-releasing factor receptor 1; test: Binding affinity of compound towards human corticotropin releasing factor (h-CRF1) receptor showed a 2-fold activity in racemic mixture; how it was run: as §1
[15] = target: T2, Corticotropin-releasing factor receptor 1; test: Binding affinity of compound towards human corticotropin releasing factor (h-CRF1) receptor showed a 2-fold activity in racemic mixture; inactive; how it was run: as §1
[16] = target: T2, Corticotropin-releasing factor receptor 1; test: Binding affinity of compound towards human corticotropin releasing factor (h-CRF1) receptor; inactive; how it was run: as §1

Chain of 5-hydroxytryptamine receptor 6 (P50406 whole entry): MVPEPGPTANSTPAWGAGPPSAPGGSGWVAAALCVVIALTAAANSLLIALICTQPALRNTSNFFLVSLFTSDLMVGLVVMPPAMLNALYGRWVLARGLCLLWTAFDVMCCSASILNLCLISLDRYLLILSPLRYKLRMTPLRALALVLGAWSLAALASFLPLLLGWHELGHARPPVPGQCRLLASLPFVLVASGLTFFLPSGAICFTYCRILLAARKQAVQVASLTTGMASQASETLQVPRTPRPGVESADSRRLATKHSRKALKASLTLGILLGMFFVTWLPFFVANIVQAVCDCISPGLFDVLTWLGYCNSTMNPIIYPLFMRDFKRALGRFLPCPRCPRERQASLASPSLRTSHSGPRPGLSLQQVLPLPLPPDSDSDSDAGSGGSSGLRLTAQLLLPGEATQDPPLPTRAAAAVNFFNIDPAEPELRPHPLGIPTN
Chain of 5-hydroxytryptamine receptor 1B (P28222 whole entry): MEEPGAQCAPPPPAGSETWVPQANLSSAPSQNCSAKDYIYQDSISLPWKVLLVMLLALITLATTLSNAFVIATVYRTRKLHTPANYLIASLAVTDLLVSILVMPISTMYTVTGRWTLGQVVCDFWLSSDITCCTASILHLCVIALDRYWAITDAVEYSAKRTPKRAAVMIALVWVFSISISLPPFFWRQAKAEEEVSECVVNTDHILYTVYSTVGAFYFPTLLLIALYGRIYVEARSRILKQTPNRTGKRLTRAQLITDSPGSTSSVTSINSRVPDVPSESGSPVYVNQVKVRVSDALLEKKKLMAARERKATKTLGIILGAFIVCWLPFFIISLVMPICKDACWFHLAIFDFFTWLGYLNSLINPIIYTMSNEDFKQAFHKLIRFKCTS
Chain of 5-hydroxytryptamine receptor 2A (P28223 whole entry): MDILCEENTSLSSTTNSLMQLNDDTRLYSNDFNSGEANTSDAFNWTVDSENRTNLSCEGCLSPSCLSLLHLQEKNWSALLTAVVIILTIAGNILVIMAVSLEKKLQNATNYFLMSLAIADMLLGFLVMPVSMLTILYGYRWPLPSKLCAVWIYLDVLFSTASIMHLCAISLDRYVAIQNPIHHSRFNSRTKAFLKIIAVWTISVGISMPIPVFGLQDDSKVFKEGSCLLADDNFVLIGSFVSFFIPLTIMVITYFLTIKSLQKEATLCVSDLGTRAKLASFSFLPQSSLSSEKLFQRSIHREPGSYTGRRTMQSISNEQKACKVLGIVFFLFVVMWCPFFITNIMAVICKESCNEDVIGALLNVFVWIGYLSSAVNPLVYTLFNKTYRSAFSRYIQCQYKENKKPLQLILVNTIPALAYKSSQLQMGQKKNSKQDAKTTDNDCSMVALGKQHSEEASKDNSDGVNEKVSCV
Chain of 5-hydroxytryptamine receptor 7 (P34969 whole entry): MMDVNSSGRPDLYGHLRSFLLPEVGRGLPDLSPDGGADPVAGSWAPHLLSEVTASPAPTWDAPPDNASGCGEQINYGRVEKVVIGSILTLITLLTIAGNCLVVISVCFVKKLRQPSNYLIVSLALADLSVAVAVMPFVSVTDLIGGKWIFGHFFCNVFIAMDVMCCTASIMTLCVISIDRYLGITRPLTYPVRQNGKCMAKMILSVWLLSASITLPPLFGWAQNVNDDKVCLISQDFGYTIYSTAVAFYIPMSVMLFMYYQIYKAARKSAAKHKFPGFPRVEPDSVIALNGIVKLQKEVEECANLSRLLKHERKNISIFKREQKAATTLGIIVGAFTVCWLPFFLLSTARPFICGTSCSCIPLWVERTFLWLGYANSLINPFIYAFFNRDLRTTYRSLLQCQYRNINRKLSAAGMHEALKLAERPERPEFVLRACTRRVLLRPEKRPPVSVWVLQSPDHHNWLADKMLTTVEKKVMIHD
Chain of 5-hydroxytryptamine receptor 1D (P28221 whole entry): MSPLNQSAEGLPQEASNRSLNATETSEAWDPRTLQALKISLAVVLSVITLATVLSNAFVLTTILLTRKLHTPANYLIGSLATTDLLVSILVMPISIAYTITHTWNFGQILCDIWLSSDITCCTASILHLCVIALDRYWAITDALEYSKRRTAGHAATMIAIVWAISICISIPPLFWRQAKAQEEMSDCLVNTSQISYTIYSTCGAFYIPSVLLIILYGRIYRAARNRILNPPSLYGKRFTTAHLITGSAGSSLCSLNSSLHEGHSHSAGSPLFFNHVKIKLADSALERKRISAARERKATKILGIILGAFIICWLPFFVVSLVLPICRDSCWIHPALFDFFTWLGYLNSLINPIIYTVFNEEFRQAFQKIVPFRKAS

Ki [3] [nM]	SMILES	other results
–	Cc1ccc(NC(C(=O)CCc2ccncc2)c2ccccc2Br)c(Cl)c1 (stereo not given)	Ki [1]: Not Active; Ki [2]: 1040 nM
338	Cc1cccc(C)c1C(Nc1ccc(Cl)cc1Cl)C(=O)CCc1ccncc1 (stereo not given)	–
469	Cc1ccccc1C(Nc1ccc(Cl)cc1C(F)(F)F)C(=O)CCc1ccncc1 (stereo not given)	–
> 10000	Cc1ccc(NC(C(=O)CCc2ccccn2)c2ccccc2Br)c(Cl)c1 (stereo not given)	–
> 10000	COc1ccc(C(Nc2ccc(C)cc2Cl)C(=O)CCc2ccncc2)c(OC)c1 (stereo not given)	–
> 10000	CN(c1ccccc1Cl)C(C(=O)CCc1ccncc1)c1ccccc1Br (stereo not given)	–
> 10000	Cc1ccc(NC(C(=O)CCc2ccncc2)c2ccc(Cl)cc2)c(Cl)c1 (stereo not given)	–
7330	O=C(CCc1ccncc1)C(Nc1ccccc1Cl)c1ccccc1Br (stereo not given)	–
752	C=Cc1ccccc1C(Nc1ccc(C)cc1Cl)C(=O)CCc1ccncc1 (stereo in doubt; 4)	–
> 10000	COc1cccc(C(Nc2ccc(C)cc2Cl)C(=O)CCc2ccncc2)c1 (stereo not given)	–
3180	Cc1ccccc1[C@H](Nc1ccc(Cl)cc1Cl)C(=O)CCc1ccncc1	–
922	Cc1ccc(NC(C(=O)CCc2ccncc2)c2ccccc2C)c(Cl)c1 (stereo not given)	–
154	Cc1ccccc1[C@@H](Nc1ccc(Cl)cc1Cl)C(=O)CCc1ccncc1	Ki [4]: Not Active; Ki [5]: Not Active; Ki [6]: Not Active; Ki [7]: Not Active; Ki [8]: Not Active; Ki [9]: Not Active; clearance [10]: 21.7 mL/min/kg; Vd [11]: 1.8 L/kg; half-life [12]: 102 min; bioavailability [13]: 7%
> 10000	Cc1ccc(C(Nc2ccc(C)cc2Cl)C(=O)CCc2ccncc2)cc1 (stereo not given)	–
> 5000	Cc1ccc(NC(C(=O)CCc2ccncc2)c2cccc(Cl)c2)c(Cl)c1 (stereo not given)	–
–	Cc1ccc(N[C@@H](C(=O)CCc2ccncc2)c2ccccc2Br)c(Cl)c1	Ki [14]: 546 nM
> 10000	Cc1ccc(NC(C(=O)Cc2ccncc2)c2ccccc2Br)c(Cl)c1 (stereo not given)	–
641	Cc1ccc(NC(C(=O)CCc2ccncc2)c2ccccc2C)c(C(F)(F)F)c1 (stereo not given)	–
> 10000	COc1cccc(OC)c1C(Nc1ccc(C)cc1Cl)C(=O)CCc1ccncc1 (stereo not given)	–
370	Cc1ccccc1C(Nc1ccc(Cl)cc1Cl)C(=O)CCc1ccncc1 (stereo not given)	–
> 10000	COc1ccccc1C(Nc1ccc(C)cc1Cl)C(=O)CCc1ccncc1 (stereo not given)	–
387	COc1ccc(C(=O)C(Nc2ccc(Cl)cc2Cl)c2ccccc2C)cc1O (stereo not given)	–

Ki [3] [nM]	SMILES	other results
330	CCc1ccccc1C(Nc1ccc(Cl)cc1Cl)C(=O)CCc1ccncc1 (stereo not given)	–
–	Cc1ccc(NC(C(=O)CCc2ccncc2)c2ccccc2F)c(Cl)c1 (stereo not given)	Ki [2]: > 10000 nM
> 10000	Cc1cccc(C(Nc2ccc(C)cc2Cl)C(=O)CCc2ccncc2)c1 (stereo not given)	–
3300	Cc1ccc(NC(C(=O)CCc2ccncc2)c2ccccc2C(C)C)c(Cl)c1 (stereo not given)	–
> 10000	Cc1ccccc1C(Nc1ccc(Cl)cc1Cl)C(=O)c1cccc(O)c1 (stereo not given)	–
512	Cc1cc(F)ccc1C(Nc1ccc(Cl)cc1Cl)C(=O)CCc1ccncc1 (stereo not given)	–
> 10000	Cc1ccc(NC(C(=O)CCc2ccc(F)cc2)c2ccccc2Br)c(Cl)c1 (stereo not given)	–
1000	O=C(CCc1ccncc1)C(Nc1ccc(Cl)cc1Cl)c1ccccc1C(F)(F)F (stereo not given)	–
> 10000	Cc1ccc(NC(C(=O)CCc2ccccc2)c2ccccc2Br)c(Cl)c1 (stereo not given)	–
752	C=Cc1ccccc1C(Nc1ccc(C)cc1Cl)C(=O)CCc1ccncc1 (stereo in doubt; 32)	–
244	Cc1ccc(N[C@@H](C(=O)CCc2ccncc2)c2ccccc2C)c(Cl)c1	–
514	CC(=O)Nc1cccc(C(=O)C(Nc2ccc(Cl)cc2Cl)c2ccccc2Br)c1 (stereo not given)	–
439	Cc1ccc(NC(C(=O)CCc2ccncc2)c2ccccc2C)c(F)c1 (stereo not given)	–
–	Cc1ccc(N[C@H](C(=O)CCc2ccncc2)c2ccccc2Br)c(Cl)c1	Ki [15]: Not Active
–	Cc1ccc(N[C@H](C(=O)CCc2ccncc2)c2ccccc2C)c(Cl)c1	Ki [16]: Not Active
> 10000	Cc1ccc(NC(C(=O)CCc2ccncc2)c2ccccc2)c(Cl)c1 (stereo not given)	–
> 10000	Cc1ccc(NC(C(=O)CCc2cccnc2)c2ccccc2Br)c(Cl)c1 (stereo not given)	–
> 10000	COc1ccc(OC)c(C(Nc2ccc(C)cc2Cl)C(=O)CCc2ccncc2)c1 (stereo not given)	–
204	O=C(CCc1ccncc1)C(Nc1ccc(Cl)cc1Cl)c1ccccc1Br (stereo not given)	–
> 10000	Cc1ccc(NC(C(=O)CCc2cnc[nH]2)c2ccccc2Br)c(Cl)c1 (stereo not given)	–
1070	COc1ccc(C(=O)C(Nc2ccc(C)cc2Cl)c2ccccc2Br)cc1O (stereo not given)	–
> 10000	COc1ccc(C(=O)C(Nc2ccc(Cl)cc2Cl)c2ccccc2C)cc1OC (stereo not given)	–
